Where a SMILES comes first, the peptide text is derived from it. Bridges are numbered along the chain shown (N, C = ends). [ ]: non-standard residue; d: D form. Phe(4-NO2) = N[C@@H](Cc1ccc([N+](=O)[O-])cc1)C(=O)O; Phe(4-Cl) = N[C@@H](Cc1ccc(Cl)cc1)C(=O)O; dPhe(4-Cl) = N[C@H](Cc1ccc(Cl)cc1)C(=O)O; 2Nal = N[C@@H](Cc1ccc2ccccc2c1)C(=O)O; d2Nal = N[C@H](Cc1ccc2ccccc2c1)C(=O)O
Species: Rattus norvegicus
Test: In vitro GH release inhibiting potency on anterior pitutaries from adult male rats, relative to somatostatin
Format: functional
How it was run: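 Rat anterior pituitary cells (adult males, 200-250 g), trypsin/DNase dispersed, plated 2 × 10^5 cells/well, cultured 96 h at 37 °C in serum-supplemented DMEM. After washing, cells were pulsed 3 h at 37 °C with 1 nM GRF(1-29)NH2 ± graded analogue doses in medium 199/1% BSA, quadruplicate wells. Medium GH was measured by double-antibody RIA. Potency relative to somatostatin (=1.0) came from four-point assay (mean of ≥3 experiments) or IC50 comparison.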

First: C[C@@H](O)[C@@H]1NC(=O)[C@H](CCCN=C(N)N)NC(=O)[C@@H](Cc2c[nH]c3ccccc23)NC(=O)[C@H](Cc2ccccc2)NC(=O)[C@H](Cc2ccccc2)NC(=O)CCCCCCNC(=O)[C@H](Cc2ccccc2)NC1=O (stereo in doubt)
Second: C[C@@H](O)[C@@H]1NC(=O)[C@H](CCCCN)NC(=O)[C@@H](Cc2c[nH]c3ccccc23)NC(=O)[C@H](Cc2ccc(N)cc2)NC(=O)[C@H](Cc2ccccc2)NC(=O)CCCCCCNC(=O)[C@H](Cc2ccccc2)NC1=O (stereo in doubt)
The GHI of the first is lower: 14 for the first, 35 for the second.

Compared with NCCCCC1NC(=O)[C@@H](Cc2c[nH]c3ccccc23)NC(=O)C(Cc2ccccc2)NC(=O)[C@H](Cc2ccccc2)NC(=O)CCCCCCNC(=O)C(Cc2ccccc2)NC(=O)C2(CCCC2)NC1=O (single isomer, unassigned), C[C@H]1C(=O)NC(Cc2ccccc2)C(=O)NCCCCCCC(=O)N[C@@H](Cc2ccccc2)C(=O)NC(Cc2ccccc2)C(=O)N[C@H](Cc2c[nH]c3ccccc23)C(=O)NC(CCCCN)C(=O)N1C (single isomer, unassigned) is higher in GHI: 6.7 for the first, 50 for the second.

Compared with CC(C)[C@H](NC(=O)[C@H](CCCCN)NC(=O)[C@@H](Cc1c[nH]c2ccccc12)NC(=O)[C@H](Cc1ccc(O)cc1)NC(=O)[C@H](Cc1ccc([N+](=O)[O-])cc1)NC(=O)[C@H](N)Cc1ccccc1)C(=O)N[C@@H](Cc1ccccc1)C(=O)N[C@H](C(N)=O)[C@@H](C)O (H-[dF][Phe(4-NO2)]Y[dW]KVFT-NH2), CC(C)[C@H](NC(=O)[C@H](CCCCN)NC(=O)[C@@H](Cc1c[nH]c2ccccc12)NC(=O)[C@H](Cc1ccc(O)cc1)NC(=O)[C@H](Cc1ccc(Cl)cc1)NC(=O)[C@H](N)Cc1ccccc1)C(=O)N[C@@H](Cc1ccccc1)C(=O)N[C@H](C(N)=O)[C@@H](C)O (H-[dF][Phe(4-Cl)]Y[dW]KVFT-NH2) is lower in GHI: 159 for the first, 17 for the second.

First: C[C@@H](O)[C@H](NC(=O)[C@H](CCCCN)NC(=O)[C@@H](Cc1c[nH]c2ccccc12)NC(=O)[C@H](Cc1ccc(O)cc1)NC(=O)[C@H](Cc1ccc(Cl)cc1)NC(=O)[C@H](N)Cc1ccccc1)C(=O)N[C@@H](Cc1ccccc1)C(=O)N[C@@H](Cc1ccc2ccccc2c1)C(N)=O
Second: CC(C)[C@H](NC(=O)[C@H](CCCCN)NC(=O)[C@@H](Cc1c[nH]c2ccccc12)NC(=O)[C@H](Cc1ccc(O)cc1)NC(=O)[C@H](Cc1ccccc1)NC(=O)[C@H](N)Cc1ccccc1)C(=O)N[C@@H](Cc1ccccc1)C(=O)N[C@H](Cc1ccc2ccccc2c1)C(N)=O (H-[dF]FY[dW]KVF[d2Nal]-NH2)
The GHI of the first is lower: 100 for the first, 12500 for the second.

Compared with C[C@@H](O)[C@@H]1NC(=O)C(CCCCN)NC(=O)[C@@H](Cc2c[nH]c3ccccc23)NC(=O)C(Cc2ccccc2)NC(=O)[C@H](Cc2ccccc2)NC(=O)C(Cc2ccccc2)NC1=O (single isomer, unassigned), C[C@@H](O)[C@@H]1NC(=O)[C@H](CCCCN)NC(=O)[C@H](Cc2c[nH]c3cc(F)ccc23)NC(=O)[C@H](Cc2ccccc2)NC(=O)[C@H](Cc2ccccc2)NC(=O)CCCCCCNC(=O)[C@H](Cc2ccccc2)NC1=O (stereo in doubt) is lower in GHI: 3.71 for the first, 2.4 for the second.

First: C[C@@H](O)[C@H](NC(=O)[C@H](Cc1ccccc1)NC(=O)[C@@H](NC(=O)[C@H](CCCCN)NC(=O)[C@@H](Cc1c[nH]c2ccccc12)NC(=O)[C@H](Cc1ccc(O)cc1)NC(=O)[C@H](Cc1ccc(Cl)cc1)NC(=O)[C@H](N)Cc1ccc2ccccc2c1)[C@@H](C)O)C(N)=O (H-[d2Nal][Phe(4-Cl)]Y[dW]KTFT-NH2)
Second: C[C@H](NC(=O)[C@H](N)Cc1ccccc1)C(=O)N[C@@H](Cc1ccc(O)cc1)C(=O)N[C@H](Cc1c[nH]c2ccccc12)C(=O)N[C@@H](CCCCN)C(=O)N[C@H](C(=O)N[C@@H](C)C(=O)N[C@@H](Cc1ccc2ccccc2c1)C(N)=O)[C@@H](C)O
The GHI of the first is higher: 17 for the first, 16 for the second.

Going from CC(C)[C@@H]1NC(=O)[C@H](CCCCN)NC(=O)[C@@H](Cc2c[nH]c3ccccc23)NC(=O)[C@H](Cc2ccc(O)cc2)NC(=O)[C@@H](NC(=O)[C@H](N)Cc2ccc3ccccc3c2)CSSC[C@@H](C(=O)N[C@@H](Cc2ccc3ccccc3c2)C(N)=O)NC1=O (H-[d2Nal]CY[dW]KVC[2Nal]-NH2; disulfide 2-7) to C[C@@H](O)[C@@H]1NC(=O)[C@H](CCCCN)NC(=O)[C@@H](Cc2c[nH]c3ccccc23)NC(=O)[C@H](Cc2ccc(O)cc2)NC(=O)[C@@H](NC(=O)[C@H](N)Cc2ccccc2)CSSC[C@@H](C(=O)N[C@@H](Cc2ccc3ccccc3c2)C(N)=O)NC1=O, the GHI falls from 11 to 0.05.

Compared with CC(C)[C@@H]1NC(=O)[C@H](CCCCN)NC(=O)[C@@H](Cc2c[nH]c3ccccc23)NC(=O)[C@H](Cc2ccc(O)cc2)NC(=O)[C@@H](NC(=O)[C@H](N)Cc2ccc3ccccc3c2)CSSC[C@@H](C(=O)N[C@H](C(=O)O)[C@@H](C)O)NC1=O, CC(C)[C@@H]1NC(=O)[C@H](CCCCN)NC(=O)[C@@H](Cc2c[nH]c3ccccc23)NC(=O)[C@H](Cc2ccc(O)cc2)NC(=O)[C@@H](NC(=O)[C@H](N)Cc2ccc3ccccc3c2)CSSC[C@@H](C(=O)N[C@H](C(N)=O)[C@@H](C)O)NC1=O is lower in GHI: 1.07 for the first, 0.83 for the second.

Compared with CC(C)[C@H](NC(=O)[C@H](CCCCN)NC(=O)[C@@H](Cc1c[nH]c2ccccc12)NC(=O)[C@H](Cc1ccc(O)cc1)NC(=O)[C@H](C)NC(=O)[C@H](N)Cc1ccc(Cl)cc1)C(=O)N[C@@H](C)C(=O)N[C@@H](Cc1ccc2ccccc2c1)C(N)=O (H-[dPhe(4-Cl)]AY[dW]KVA[2Nal]-NH2), CN[C@H](C)C(=O)N[C@@H](Cc1ccc(O)cc1)C(=O)N[C@H](Cc1c[nH]c2ccccc12)C(=O)N[C@@H](CCCCN)C(=O)N[C@H](C(=O)N[C@@H](Cc1ccccc1)C(N)=O)C(C)C is higher in GHI: 45 for the first, 20000 for the second.

First: CC(C)C[C@@H]1NC(=O)[C@H](Cc2ccccc2)NC(=O)CCCCCCNC(=O)[C@H](Cc2ccccc2)NC(=O)[C@H]([C@@H](C)O)NC(=O)[C@H](CCCCN)NC(=O)[C@@H](Cc2c[nH]c3ccccc23)NC1=O (stereo in doubt)
Second: C[C@@H](O)[C@@H]1NC(=O)[C@H](CCCCN)NC(=O)[C@@H](Cc2c[nH]c3ccccc23)NC(=O)[C@H](Cc2ccc(Cl)cc2)NC(=O)[C@H](Cc2ccccc2)NC(=O)CCCCCCNC(=O)[C@H](Cc2ccccc2)NC1=O (stereo in doubt)
The GHI of the first is lower: 1.05 for the first, 1.4 for the second.

First: C[C@@H]1NC(=O)[C@H]([C@@H](C)O)NC(=O)C(CCCCN)NC(=O)[C@@H](Cc2c[nH]c3ccccc23)NC(=O)C(Cc2ccccc2)NC(=O)[C@H]2CCCN2C1=O (single isomer, unassigned)
Second: CC1NC(=O)[C@H]([C@@H](C)O)NC(=O)C(CCCCN)NC(=O)[C@@H](Cc2c[nH]c3ccccc23)NC(=O)C(Cc2ccccc2)NC(=O)[C@@H]2CCCN2C1=O (single isomer, unassigned; 61)
The GHI of the first is lower: 166 for the first, 500 for the second.

Compared with C[C@@H](O)[C@@H]1NC(=O)C(CCCCN)NC(=O)[C@@H](Cc2c[nH]c3ccccc23)NC(=O)C(Cc2ccccc2)NC(=O)[C@@H]2CCCN2C(=O)C(Cc2ccccc2)NC1=O (single isomer, unassigned), NCCCCC1NC(=O)[C@@H](Cc2c[nH]c3ccccc23)NC(=O)C(Cc2ccccc2)NC(=O)[C@@H]2CCCN2C(=O)C(Cc2ccccc2)NC(=O)[C@H](CO)NC1=O (single isomer, unassigned) is higher in GHI: 0.59 for the first, 0.71 for the second.

Compared with COc1ccc2[nH]cc(C[C@@H]3NC(=O)[C@H](Cc4ccccc4)NC(=O)[C@H](Cc4ccccc4)NC(=O)CCCCCCNC(=O)[C@H](Cc4ccccc4)NC(=O)[C@H]([C@@H](C)O)NC(=O)[C@H](CCCCN)NC3=O)c2c1 (stereo in doubt), C[C@@H](O)[C@@H]1NC(=O)[C@H](CCCCN)NC(=O)[C@@H](Cc2c[nH]c3ccccc23)NC(=O)[C@H](Cc2ccc([N+](=O)[O-])cc2)NC(=O)[C@H](Cc2ccccc2)NC(=O)CCCCCCNC(=O)[C@H](Cc2ccccc2)NC1=O (stereo in doubt) is lower in GHI: 50 for the first, 3.5 for the second.

First: CC1NC(=O)[C@@H]2CCCN2C(=O)C(Cc2ccccc2)NC(=O)[C@H]([C@@H](C)O)NC(=O)C(CCCCN)NC(=O)[C@@H](Cc2c[nH]c3ccccc23)NC1=O (single isomer, unassigned)
Second: CC[C@@H]1NC(=O)C(CCCCN)NC(=O)[C@@H](Cc2c[nH]c3ccccc23)NC(=O)C(Cc2ccccc2)NC(=O)[C@@H]2CCCN2C(=O)C(Cc2ccccc2)NC1=O (single isomer, unassigned)
The GHI of the first is higher: 5 for the first, 1.25 for the second.

Going from C[C@@H](O)[C@H](NC(=O)[C@H](Cc1ccccc1)NC(=O)[C@@H](NC(=O)[C@H](CCCCN)NC(=O)[C@@H](Cc1c[nH]c2ccccc12)NC(=O)[C@H](Cc1ccccc1)NC(=O)[C@H](Cc1ccccc1)NC(=O)[C@H](N)Cc1ccccc1)[C@@H](C)O)C(N)=O (H-[dF]FF[dW]KTFT-NH2) to CC(C)[C@H](NC(=O)[C@H](CCCCN)NC(=O)[C@@H](Cc1c[nH]c2ccccc12)NC(=O)[C@H](Cc1ccc(O)cc1)NC(=O)[C@H](Cc1ccccc1)NC(=O)[C@H](N)Cc1ccccc1)C(=O)N[C@@H](Cc1ccccc1)C(=O)N[C@H](Cc1ccccc1)C(N)=O (H-[dF]FY[dW]KVF[dF]-NH2), the GHI rises from 77 to 11100.

Going from CC(C)C1NC(=O)[C@H](CCCCN)NC(=O)C(Cc2c[nH]c3ccccc23)NC(=O)[C@H](Cc2ccc(O)cc2)NC(=O)C(C)N(C)C(=O)[C@H](Cc2ccccc2)NC1=O (single isomer, unassigned) to C[C@@H](O)[C@@H]1NC(=O)[C@H](CCCCN)NC(=O)[C@@H](Cc2c[nH]c3ccccc23)NC(=O)[C@H](Cc2ccccc2)NC(=O)[C@@H]2CSSC[C@H](NC1=O)C(=O)NCCCCCCC(=O)N2 (stereo in doubt), the GHI rises from 0.02 to 0.81.

First: C[C@H](NC(=O)[C@H](N)Cc1ccccc1)C(=O)N[C@@H](Cc1ccccc1)C(=O)N[C@H](Cc1c[nH]c2ccccc12)C(=O)N[C@@H](CCCCN)C(=O)N[C@H](C(=O)N[C@@H](C)C(=O)N[C@H](C(N)=O)[C@@H](C)O)[C@@H](C)O (H-[dF]AF[dW]KTAT-NH2)
Second: CC(C)[C@@H]1NC(=O)[C@H](CCCCN)NC(=O)[C@@H](Cc2c[nH]c3ccccc23)NC(=O)[C@H](Cc2c[nH]c3ccccc23)NC(=O)[C@H](NC(=O)[C@H](N)Cc2ccccc2)CSSC[C@@H](C(=O)N[C@@H](Cc2ccc3ccccc3c2)C(N)=O)NC1=O
The GHI of the first is higher: 2500 for the first, 0.2 for the second.

— ChEMBL document CHEMBL1128385, “Three-dimensional quantitative structure-activity relationships of somatostatin analogues. 1. Comparative molecular field analysis of growth hormone release-inhibiting potencies” (J Med Chem, 1995)
